Test: Toxicity liver stage against HepG2, at 10uM
Format: cell-based
Parameters: test concentration 10 uM, cell line HepG2-A16-CD81EGFP
Conditions: human, HepG2-A16-CD81EGFP cells; read-out: INHIBITION
In short: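 Uninfected HepG2-A16-CD81EGFP cells, 3 × 10^3 per well, 1536-well, plated on prespotted compound at 10 μM final, parasite-free screening media added to match infected plates; puromycin 10 μM positive, DMSO 0.5% negative; run in parallel with 48 h PbLuc assay at 37 °C, 5% CO2; viability by CellTiter-Glo luminescence, normalized to controls.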

SMILES	cytotoxicity at 10 µM
COC1CCN(C(=O)CC2CCCC2)CC(=O)N(C)c2ccccc21 (stereo unspecified)	-3.09%
COc1cccc(S(=O)(=O)Cc2noc(CC(C)C)n2)c1	12%
CCCS(=O)(=O)N1CCC(Nc2c(F)cc(C#N)cc2F)CC1	1.34%
Cc1nc(COC[C@@]23CCC[C@@H]2CN(Cc2nccs2)C3)cs1	12.9%
CC(C)Oc1cc(N2CCC(C(N)=O)CC2)nc(N)n1	2.96%
C1CC1c1nsc(N2CCN(C3CC3)CC2)n1	-16.4%
O=C(NCCC(=O)N1CCCCCC1)c1c(O)cc(F)cc1F	-1.8%
NC(=O)NC(CC(=O)NCCc1cccc(F)c1)c1ccccc1 (stereo unspecified)	-0.862%
Cn1cccc1-c1cc(C(=O)N2CCCC2c2cccnc2)[nH]n1 (stereo unspecified)	-9.32%
Cc1nc(NCCC23CCCN2CCC3)cc(C2CCCNC2)n1 (stereo unspecified)	7.98%
CN(CCCc1nccn1C)C(=O)C1CCN(C(=O)C2CCCC2)CC1	-15.3%
CN(C)c1cc(C(=O)Nc2ccccc2C(=O)NC(C)(C)C)ccn1	2.46%
Cc1nc(C(=O)N2C[C@@H]3CN(S(C)(=O)=O)CCO[C@@H]3C2)cs1	1.98%
Cc1cc2n(n1)[C@@H](C(F)(F)F)C[C@@H](C1CCN(C(=O)C(C)C)CC1)N2	-30%
CC(C)S(=O)(=O)NCC1CCCN(C(=O)c2ccc(Cl)cc2)C1 (stereo unspecified)	-3.44%
CNC(=O)[C@@H]1C[C@@H](N)CN1C1CCN(Cc2ccccn2)CC1	-53.5%
O=C(c1cc(C2CC2)nc2onc(-c3ccccc3)c12)N1CC[C@H](O)C1	-40.4%
CC(C)C1=NOC2(CCN(C(=O)C3CCCC3)CC2)C1	6.69%
Cc1ccsc1C(=O)NCc1ccnc(C2CCCOC2)n1 (stereo unspecified)	-23.6%
CN(Cc1nncn1C)c1nccc(C2CCCC2)n1	-1.14%
COCc1nc(CNc2cccc(-c3nc(C)c(C)o3)c2)cs1	5.11%

SMILES	cytotoxicity at 10 µM
Cc1cc(C)c2[nH]c(=O)c(CN3CCCC4(C3)CN(C)C(=O)O4)cc2c1 (stereo unspecified)	-14.3%
Cn1cc(CN2CC[C@H]3[C@H]2CC(=O)N3Cc2ccncc2)cn1	-5.87%
N#Cc1cccnc1NCCNC(=O)N1CCCC(N2CCCC2)C1 (stereo unspecified)	7.61%
CCC(=O)Nc1ccc2c(c1)CN(C(=O)c1ccco1)CC2	5.84%
OC(CN(Cc1ccccc1)Cc1ccon1)c1ccco1 (stereo unspecified)	4.42%
O=C(NCC1CCOC1)c1cc(-c2ccccc2Cl)[nH]n1 (stereo unspecified)	-3.11%
CC1CN(Cc2ccccc2)CCCN1CCCS(C)(=O)=O (stereo unspecified)	5.27%
COCCN1CCC(c2nc3ccc(-c4ccccc4)cn3n2)CC1	-8.84%
CC(O)C1CCN(Cc2nccn2CC(F)(F)F)CC1 (stereo unspecified)	4.29%
Cc1cc(CN2CCC3(CC2)COC(COCC2CC2)C3)no1 (stereo unspecified)	-107%
Cn1cc(C[C@H]2[C@H](O)CCN2CC2CC2)cn1	-0.516%
c1[nH]c(CC2CCCC2)nc1CN1CCCC2(CCOC2)C1 (stereo unspecified)	-9.12%
Cc1ccc(CN2CCNC(C(=O)NC3CC3)C2)cc1C (stereo unspecified)	-3.41%
CN1CSC[C@H]1C(=O)N1CCC(Cc2ccccc2F)CC1	1.01%
O=C(C1CCC1)N1CCN(Cc2ccc(F)cc2)[C@H]2CS(=O)(=O)C[C@H]21	1.65%
COCCn1cnnc1Cn1ccnc1-c1ccccc1C	-7.58%
CC(=O)N1CCC2(CCN(C(=O)c3cccc(C(F)(F)F)c3)CC2)C1	-71.5%
CC(NC(=O)Nc1cc(F)ccc1N1CCCCC1)c1nncn1C (stereo unspecified)	-3.36%
c1ccc(CCCn2ccnc2-c2cn(C3CCNCC3)nn2)nc1	-1.86%
CCCc1nnc(N2CCC(N3CCCC(O)C3)CC2)o1 (stereo unspecified)	13.6%
CS(=O)(=O)N1CCN(C(=O)c2cc(-c3ccc(Br)s3)n[nH]2)CC1	-7.62%

SMILES	cytotoxicity at 10 µM
Cn1cc2ncn(CCC3CCN(Cc4ccccc4)C3)c(=O)c2n1 (stereo unspecified)	1.28%
CN(C)[C@@H]1CCN(C(=O)c2cccc(C#N)c2)[C@H]1Cc1cnn(C)c1	-72.6%
C[C@]1(O)CN(Cc2cscn2)CC[C@@H]1Oc1cccc(F)c1	7.08%
Cc1c(NC(=O)N(C)CCO)cccc1OC1CCCC1	-0.172%
CCOc1ccc(CNC(C)c2cccc(S(=O)(=O)NC)c2)cc1 (stereo unspecified)	16.1%
Cc1nn(C(C)(C)C)c(=O)n1CC(=O)NC(C)(C)C	1.45%
CCn1nccc1CNc1[nH]cnc2nncc1-2	3.15%
O=C(O)C(c1ccc2c(c1)OCO2)N1CCCCCC1 (stereo unspecified)	-0.293%
Cc1ccc(CN2CCC3(CCC(C(=O)N(C)C)O3)CC2)o1 (stereo unspecified)	-2.63%
Cc1cnc(CN2CCN(c3ccc4nncn4n3)C(C)C2)cn1 (stereo unspecified)	-2.21%
CC(O)C1CCN(Cc2cnc3c(-c4ccccc4)cnn3c2)CC1 (stereo unspecified)	-0.537%
CC(C)SCc1cccc(NC(=O)NCCc2nnc[nH]2)c1	-46.1%
Cc1noc(C)c1CN(C)Cc1csc(-c2ccc(F)cc2)n1	27.8%
O=C(CNC1CCc2ncnn2C1)N(Cc1cccs1)C1CC1 (stereo unspecified)	-3.09%
CC(=O)Nc1ncc(S(=O)(=O)N2CCOCC2)s1	4.81%
Cc1cc(CN(C2CC2)C(C)C(C)C)no1 (stereo unspecified)	0.519%
Cc1nn(C)c(C)c1CN(Cc1cccn1-c1ccccn1)C(C)C	0.936%
Cc1c(-c2ccncc2)n[nH]c1NC(=O)CCOC(C)C	6.58%
COC(=O)c1cccn1C1CCN(C(=O)c2cc(F)ccc2C)CC1	-2.13%
CC(=O)c1cc(C(=O)N2Cc3ccccc3OC3(CCOCC3)C2)cs1	-20%
c1cc(-c2ccc3c(c2)CCC32CCN(c3nncs3)CC2)co1	-2.07%

SMILES	cytotoxicity at 10 µM
CS(=O)(=O)N1CCN2C(=O)N(C3CCOCC3)C[C@H]2C1	5.76%
CCC(C)n1cnc(S(=O)(=O)N(C)C)c1 (stereo unspecified)	-7.07%
Cc1cnc(N)nc1N1CCN(CCCO)CC1	0.761%
CC(NC(=O)NCCn1ccnc1)c1ccc2c(c1)CCC(=O)N2 (stereo unspecified)	-18.1%
C[C@@H]1C(=O)NC[C@H]2CN(Cc3ccsc3)C[C@H]21	4.22%
Cc1cc2c(=O)n3c(nc2s1)CCN(C(=O)c1scnc1C)CC3	-0.774%
COc1cccc(CNCc2c(C)nn(C)c2N(C)C)c1	-2.51%
O=C(Cn1cccn1)NCC1CCCN(Cc2ccccc2)C1 (stereo unspecified)	-16.2%
CCc1n[nH]c(C2CN(C(=O)CCCn3cccn3)CCO2)n1 (stereo unspecified)	-6.69%
COc1cccc(N2CCN(CC[C@H](O)c3ccccc3)CC2=O)c1	3.61%
CC(NC(=O)NCC1(c2ccc(F)cc2)CCCC1)c1nncn1C (stereo unspecified)	-6.27%
O=C(N1CCCC1)N1CCO[C@H]2[C@@H](Oc3ccccn3)CC[C@@H]21	8.95%
CN(C)c1cc(CNc2ccc(S(=O)(=O)C(C)(C)C)nc2)ccn1	-7.33%
Cc1cc(NCCNc2ccc(C#N)cn2)nc(C)n1	4.42%
COc1cccc(COCC(=O)N2CCCC(n3ccnc3)C2)c1 (stereo unspecified)	-8.38%
Cc1ccc(C)c(C(=O)NCC(c2cccn2C)N2CCCCCC2)c1 (stereo unspecified)	5.64%
CC(C)c1nc(O)c2nnn(C[C@H]3CCCN(Cc4ccsc4)C3)c2n1	1.8%
O=C(c1n[nH]c2c1CCN(Cc1nccs1)C2)N1CCOCC1	-144%

From ChEMBL document CHEMBL4513216, “Probing the Open Global Health Chemical Diversity Library for Multistage-Active Starting Points for Next-Generation Antimalarials” (ACS Infect Dis, 2020)
